Laboratory results reported in ChEMBL document CHEMBL3616416, “Imidazolidine-4-one derivatives in the search for novel chemosensitizers of Staphylococcus aureus MRSA: synthesis, biological evaluation and molecular modeling studies” (Eur J Med Chem, 2015).
Values after ≈ are worked out from the molar mass of the structure shown. Active and inactive are the calls of the source. The rule behind the calls is not given here.

Experiments:
Staphylococcus aureus [1] = test: Antimicrobial activity against methicillin-resistant Staphylococcus aureus HEMSA incubated for 20 hrs by serial dilution broth microplate method; type: functional
In short: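 Broth microdilution MIC per CLSI in Mueller-Hinton broth against clinical isolate MRSA HEMSA 5. Bacterial suspension adjusted to OD 0.5, diluted 1:100 and added to serial two-fold dilutions of test agent. Ampicillin/sulbactam used at 2:1 ratio. Growth read after 20 h at 37 °C.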

Staphylococcus aureus [2] = test: Antimicrobial activity against Staphylococcus aureus ATCC 25923 incubated for 20 hrs by serial dilution broth microplate method; type: functional; details: ATCC 25923, 20 h
In short: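 Broth dilution per CLSI in Mueller-Hinton broth, serial two-fold dilutions; compounds alone against reference strain, inoculum from suspension at OD 0.5 diluted 1:100; read after 20 h at 37 °C. MIC taken as lowest concentration inhibiting growth.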

[3] = target: T1, Methicillin resistance mecR1 protein (Staphylococcus aureus) (UniProt P0A0B1); test: Inhibition of MecR1 in methicillin-resistant Staphylococcus aureus HEMSA assessed as reduction in oxacillin A MIC at 0.0039 mM incubated for 20 hrs by serial dilution broth microplate method
T1 sequence (whole entry): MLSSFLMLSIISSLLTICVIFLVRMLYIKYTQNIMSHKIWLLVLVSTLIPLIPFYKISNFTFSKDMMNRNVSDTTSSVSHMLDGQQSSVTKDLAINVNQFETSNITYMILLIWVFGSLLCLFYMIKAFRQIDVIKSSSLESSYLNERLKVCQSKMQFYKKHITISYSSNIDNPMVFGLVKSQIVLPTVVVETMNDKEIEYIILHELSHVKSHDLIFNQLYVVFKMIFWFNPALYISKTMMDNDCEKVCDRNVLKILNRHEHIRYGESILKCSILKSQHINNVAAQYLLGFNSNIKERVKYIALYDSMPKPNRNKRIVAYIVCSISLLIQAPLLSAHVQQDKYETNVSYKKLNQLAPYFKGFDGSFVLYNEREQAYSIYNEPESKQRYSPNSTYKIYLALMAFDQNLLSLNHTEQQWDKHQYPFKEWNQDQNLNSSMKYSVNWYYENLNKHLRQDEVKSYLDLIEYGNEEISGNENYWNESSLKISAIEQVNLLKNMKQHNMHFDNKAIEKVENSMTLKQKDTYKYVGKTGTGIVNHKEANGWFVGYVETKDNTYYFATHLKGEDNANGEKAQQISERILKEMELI
In short: (§1)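 Chemosensitization in MRSA HEMSA 5 measured by CLSI broth microdilution in Mueller-Hinton broth. Serial two-fold dilutions of antibiotic (oxacillin, cloxacillin, ampicillin/sulbactam 2:1, ciprofloxacin or neomycin) combined with compound at fixed concentration not exceeding ¼ of its own MIC. Inoculum OD 0.5 diluted 1:100. Read after 20 h at 37 °C. Result given as fold reduction of antibiotic MIC.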

Staphylococcus aureus [4] = test: Potentiation of oxacillin-induced antibacterial activity against Staphylococcus aureus ATCC 25923 assessed as reduction in oxacillin MIC at 0.0005 mM incubated for 20 hrs by serial dilution broth microplate method; type: functional, organism-based
[5] = target: T1, Methicillin resistance mecR1 protein (Staphylococcus aureus); test: Inhibition of MecR1 in methicillin-resistant Staphylococcus aureus HEMSA assessed as reduction in cloxacillin MIC at 0.0039 mM incubated for 20 hrs by serial dilution broth microplate method; in short: as §1
[6] = target: T1, Methicillin resistance mecR1 protein (Staphylococcus aureus); test: Inhibition of MecR1 in methicillin-resistant Staphylococcus aureus HEMSA assessed as reduction in ampicillin and sulbactam MIC at 0.0039 mM incubated for 20 hrs by serial dilution broth microplate method; in short: as §1
Staphylococcus aureus [7] = test: Potentiation of […] antibacterial activity against Staphylococcus aureus ATCC 25923 assessed as reduction in cloxacillin MIC incubated for 20 hrs by serial dilution broth microplate method; type: functional, organism-based
Staphylococcus aureus [8] = test: Potentiation of […] antibacterial activity against Staphylococcus aureus ATCC 25923 assessed as reduction in ampicillin and sulbactam MIC MIC incubated for 20 hrs by serial dilution broth microplate method; type: functional, organism-based
[9] = target: T1, Methicillin resistance mecR1 protein (Staphylococcus aureus); test: Inhibition of MecR1 in methicillin-resistant Staphylococcus aureus HEMSA assessed as reduction in ciprofloxacin MIC at 0.0039 mM incubated for 20 hrs by serial dilution broth microplate method; in short: as §1
[10] = target: T1, Methicillin resistance mecR1 protein (Staphylococcus aureus); test: Inhibition of MecR1 in methicillin-resistant Staphylococcus aureus HEMSA assessed as reduction in neomycin MIC at 0.0039 mM incubated for 20 hrs by serial dilution broth microplate method; in short: as §1
Staphylococcus aureus [11] = test: Potentiation of ciprofloxacin -induced antibacterial activity against Staphylococcus aureus ATCC 25923 assessed as reduction in […] MIC incubated for 20 hrs by serial dilution broth microplate method; type: functional, organism-based
Staphylococcus aureus [12] = test: Potentiation of neomycin-induced antibacterial activity against Staphylococcus aureus ATCC 25923 assessed as reduction in […] MIC incubated for 20 hrs by serial dilution broth microplate method; type: functional, organism-based
Staphylococcus aureus [13] = test: Resistance index, ratio of MIC for methicillin-resistant Staphylococcus aureus HEMSA to MIC for Staphylococcus aureus ATCC 25923; type: functional
[14] = target: T1, Methicillin resistance mecR1 protein (Staphylococcus aureus); test: Inhibition of MecR1 in methicillin-resistant Staphylococcus aureus HEMSA assessed as reduction in oxacillin A MIC at 0.5 mM incubated for 20 hrs by serial dilution broth microplate method; in short: as §1
Staphylococcus aureus [15] = test: Potentiation of oxacillin-induced antibacterial activity against Staphylococcus aureus ATCC 25923 assessed as reduction in oxacillin MIC at 0.5 mM incubated for 20 hrs by serial dilution broth microplate method; type: functional, organism-based
[16] = target: T1, Methicillin resistance mecR1 protein (Staphylococcus aureus); test: Inhibition of MecR1 in methicillin-resistant Staphylococcus aureus HEMSA assessed as reduction in oxacillin A MIC at 0.25 mM incubated for 20 hrs by serial dilution broth microplate method; in short: as §1
[17] = target: T1, Methicillin resistance mecR1 protein (Staphylococcus aureus); test: Inhibition of MecR1 in methicillin-resistant Staphylococcus aureus HEMSA assessed as reduction in cloxacillin MIC at 0.25 mM incubated for 20 hrs by serial dilution broth microplate method; in short: as §1
[18] = target: T1, Methicillin resistance mecR1 protein (Staphylococcus aureus); test: Inhibition of MecR1 in methicillin-resistant Staphylococcus aureus HEMSA assessed as reduction in ampicillin and sulbactam MIC at 0.25 mM incubated for 20 hrs by serial dilution broth microplate method; in short: as §1
[19] = target: T1, Methicillin resistance mecR1 protein (Staphylococcus aureus); test: Inhibition of MecR1 in methicillin-resistant Staphylococcus aureus HEMSA assessed as reduction in ciprofloxacin MIC at 0.25 mM incubated for 20 hrs by serial dilution broth microplate method; in short: as §1
[20] = target: T1, Methicillin resistance mecR1 protein (Staphylococcus aureus); test: Inhibition of MecR1 in methicillin-resistant Staphylococcus aureus HEMSA assessed as reduction in neomycin MIC at 0.25 mM incubated for 20 hrs by serial dilution broth microplate method; in short: as §1
[21] = target: T1, Methicillin resistance mecR1 protein (Staphylococcus aureus); test: Inhibition of MecR1 in methicillin-resistant Staphylococcus aureus HEMSA assessed as reduction in oxacillin A MIC at 0.125 mM incubated for 20 hrs by serial dilution broth microplate method; in short: as §1
[22] = target: T1, Methicillin resistance mecR1 protein (Staphylococcus aureus); test: Inhibition of MecR1 in methicillin-resistant Staphylococcus aureus HEMSA assessed as reduction in cloxacillin MIC at 0.5 mM incubated for 20 hrs by serial dilution broth microplate method; in short: as §1
[23] = target: T1, Methicillin resistance mecR1 protein (Staphylococcus aureus); test: Inhibition of MecR1 in methicillin-resistant Staphylococcus aureus HEMSA assessed as reduction in ampicillin and sulbactam MIC at 0.5 mM incubated for 20 hrs by serial dilution broth microplate method; in short: as §1
[24] = target: T1, Methicillin resistance mecR1 protein (Staphylococcus aureus); test: Inhibition of MecR1 in methicillin-resistant Staphylococcus aureus HEMSA assessed as reduction in ciprofloxacin MIC at 0.5 mM incubated for 20 hrs by serial dilution broth microplate method; in short: as §1
[25] = target: T1, Methicillin resistance mecR1 protein (Staphylococcus aureus); test: Inhibition of MecR1 in methicillin-resistant Staphylococcus aureus HEMSA assessed as reduction in neomycin MIC at 0.5 mM incubated for 20 hrs by serial dilution broth microplate method; in short: as §1

O=C1NC(N2CCNCC2)=N/C1=C\c1cc2ccccc2c2ccccc12
MIC (Staphylococcus aureus [1]): 15.6 µM (≈ 5.56 µg/mL) | MIC (Staphylococcus aureus [2]): 1.9 µM (≈ 0.677 µg/mL) | inhibition [3]: inactive | Activity (Staphylococcus aureus [4]): inactive | fold change (FC) [5]: 2 | inhibition [6]: inactive | Activity (Staphylococcus aureus [7]): inactive | Activity (Staphylococcus aureus [8]): inactive | inhibition [9]: inactive | inhibition [10]: inactive | Activity (Staphylococcus aureus [11]): inactive | Activity (Staphylococcus aureus [12]): inactive | Ratio (Staphylococcus aureus [13]): 8

CC1(c2cccc3ccccc23)NC(=O)N(CCCCN)C1=O (stereo not given)
MIC (Staphylococcus aureus [1]): > 1000 µM | MIC (Staphylococcus aureus [2]): > 1000 µM | inhibition [14]: inactive | Activity (Staphylococcus aureus [15]): inactive

O=C1N/C(=C\c2ccc(Cl)cc2Cl)C(=O)N1CC(O)CN1CCNCC1 (stereo not given)
MIC (Staphylococcus aureus [1]): > 1000 µM | MIC (Staphylococcus aureus [2]): > 1000 µM | inhibition [14]: inactive | Activity (Staphylococcus aureus [15]): inactive

O=C1NC(N2CCNCC2)=N/C1=C\c1ccsc1
MIC (Staphylococcus aureus [1]): 1000 µM (≈ 262 µg/mL) | MIC (Staphylococcus aureus [2]): > 1000 µM | inhibition [16]: inactive | Activity (Staphylococcus aureus [15]): inactive | inhibition [17]: inactive | inhibition [18]: inactive | Activity (Staphylococcus aureus [7]): inactive | Activity (Staphylococcus aureus [8]): inactive | inhibition [19]: inactive | inhibition [20]: inactive | Activity (Staphylococcus aureus [11]): inactive | Activity (Staphylococcus aureus [12]): inactive

O=C1NC(N2CCNCC2)=N/C1=C\c1ccc(Cl)cc1
MIC (Staphylococcus aureus [1]): 500 µM (≈ 145 µg/mL) | MIC (Staphylococcus aureus [2]): > 1000 µM | inhibition [21]: inactive | Activity (Staphylococcus aureus [15]): inactive

Cc1onc(-c2ccccc2)c1C(=O)N[C@@H]1C(=O)N2[C@@H]1SC(C)(C)[C@@H]2C(=O)O [OXACILLIN]
MIC (Staphylococcus aureus [1]): 710 µM (≈ 285 µg/mL) | MIC (Staphylococcus aureus [2]): 0.47 µM (≈ 0.189 µg/mL) | Ratio (Staphylococcus aureus [13]): >1500

COc1ccc(/C=C2\NC(=O)N(CC(O)CNCCCN3CCN(C)CC3)C2=O)cc1 (stereo not given)
MIC (Staphylococcus aureus [1]): > 1000 µM | MIC (Staphylococcus aureus [2]): > 1000 µM | fold change (FC) [14]: 2 | Activity (Staphylococcus aureus [15]): inactive | fold change (FC) [22]: 8 | fold change (FC) [23]: 2 | Activity (Staphylococcus aureus [7]): inactive | Activity (Staphylococcus aureus [8]): inactive | fold change (FC) [24]: 2 | inhibition [25]: inactive | Activity (Staphylococcus aureus [11]): inactive | Activity (Staphylococcus aureus [12]): inactive

O=C(O)c1cn(C2CC2)c2cc(N3CCNCC3)c(F)cc2c1=O [CIPROFLOXACIN]
MIC (Staphylococcus aureus [1]): 14 µM (≈ 4.64 µg/mL) | MIC (Staphylococcus aureus [2]): 0.38 µM (≈ 0.126 µg/mL) | Ratio (Staphylococcus aureus [13]): 37
